In the library only some 1.6% were active in any assay of this set; here they are far more common.
PAD4 inh: human PAD4 inhibitors, primary screen, biochemical, fluorescence polarization, 1536-well format; recombinant PAD4, RCA probe fluorescence polarization; hit rate 0.41% among 330,000; Protein-arginine deiminase type-4 (Homo sapiens), Q9UM07; inhibition, % at 6.36 µM;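 active = percent inhibition above a cutoff equal to the mean of all tested compounds plus 3 SD, cut at about 15% in these data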
Target sequence (Q9UM07 whole entry, looked up): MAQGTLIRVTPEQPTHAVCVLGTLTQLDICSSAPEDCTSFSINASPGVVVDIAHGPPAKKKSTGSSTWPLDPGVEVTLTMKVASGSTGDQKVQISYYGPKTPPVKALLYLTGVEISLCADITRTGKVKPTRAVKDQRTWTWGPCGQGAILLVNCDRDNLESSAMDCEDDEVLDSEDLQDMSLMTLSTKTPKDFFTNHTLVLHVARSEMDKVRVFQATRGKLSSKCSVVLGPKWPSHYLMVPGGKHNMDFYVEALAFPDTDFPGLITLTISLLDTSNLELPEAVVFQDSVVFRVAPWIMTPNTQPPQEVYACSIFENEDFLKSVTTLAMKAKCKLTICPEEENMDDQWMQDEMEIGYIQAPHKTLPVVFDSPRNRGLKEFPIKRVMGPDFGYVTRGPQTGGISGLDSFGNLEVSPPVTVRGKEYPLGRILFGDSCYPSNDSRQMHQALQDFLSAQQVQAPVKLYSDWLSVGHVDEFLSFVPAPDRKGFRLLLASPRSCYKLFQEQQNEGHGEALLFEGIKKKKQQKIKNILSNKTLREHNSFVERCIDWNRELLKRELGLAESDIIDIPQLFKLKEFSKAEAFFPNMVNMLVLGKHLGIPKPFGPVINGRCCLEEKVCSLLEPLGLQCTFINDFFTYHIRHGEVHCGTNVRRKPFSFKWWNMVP
UBC9 SUMO inh: inhibitors of in vitro SUMOylation cascade, primary screen, biochemical, HTRF, uHTS. HTRF SUMOylation assay, SAE1/SAE2 + UBC9. inhibition, % at 35 µM. hit rate 0.36% among 290,000. AID 2006, 2009; in the data active = inhibition above about 50%, passing the limit was not always enough
JMJD2C inh: inhibitors of GASC-1 histone demethylase, primary screen, biochemical, fluorescence, DELFIA europium. GST-JMJD2C(1-420) H3K9me3 demethylation. inhibition, % at 2.35 µM. AID 2099, 2009. hit rate 0.069% among 330,000;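 active = more than half of a compound's replicate wells show inhibition beyond 50%, single wells judged on their own value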;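 note: signal counts dimethyl H3K9 product captured on neutravidin plate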
GSTO1 inh: inhibitors of recombinant GSTO1, primary screen, counter-screen for RBBP9 inhibitor project, biochemical, fluorescence polarization; activity-based probe fluorescence polarization; inhibition, % at 5.96 µM; Glutathione S-transferase omega-1 (Homo sapiens), P78417; hit rate 1.1% among 300,000; AID 1974, 2009;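 active = inhibition above the campaign mean inhibition plus 3 SD, cut at about 35% in these data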
TDP2 inh: human TDP2 enzyme inhibitors, primary screen, biochemical, epi absorbance, recombinant enzyme; Tyrosyl-DNA phosphodiesterase 2 (Homo sapiens), O95551; T5PNP hydrolysis, p-nitrophenol absorbance 415 nm; hit rate 0.34% among 370,000; inhibition, % at 12.8 µM;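 active = inhibition above the mean of all tested compounds plus 3 SD, set per campaign, cut at about 25% in these data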
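Evaluation: % inhibition relative to enzyme-containing and enzyme-free wells. Material: recombinant human TDP2. Benchmarks: enzyme-free and DMSO wells. Timing: enzyme reaction with compound for 2 h at 37 °C. Compound dosing: 12.8 µM only. Measured by: p-Nitrophenol epi absorbance. Reagent: T5PNP substrate at 5 mM, a TopII-DNA adduct mimic. Replication: single well per compound.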
Apaf-1 inh: inhibitors of human Apaf-1 apoptosome, primary screen, biochemical, DEVD-Rh110 fluorescence, uHTS | reconstituted apoptosome caspase-3 activity | inhibition, % at 20 µM | hit rate 0.71% among 330,000; active = inhibition of at least 40% at 20 µM
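System: Apoptosome proteins | Medium: Hepes pH 7.5 with detergent and BSA | Also added: Cytochrome c trigger plus (Z-DEVD)2-Rh110 caspase-3 substrate | Incubation: 30 min compound preincubation, 50 min activation, room temperature | Detection: Rhodamine 110 fluorescence at Ex 480/Em 540 nm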
PAD4 FP conf: human PAD4 inhibitors, confirmation, biochemical, fluorescence polarization. shares compounds with PAD4 inh. recombinant PAD4, RCA probe fluorescence polarization. inhibition, % at 6.36 µM. hit rate 28% among 1,200;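 active = mean inhibition across replicates above the hit cutoff set by the earlier primary screen, cut at about 15% in these data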;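 note: inhibitors block active-site labeling by the probe so polarization falls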
Numbers stand for hits; n = inactive; x = no result given.

SMILES	PAD4 inh	UBC9 SUMO inh	JMJD2C inh	GSTO1 inh	TDP2 inh	Apaf-1 inh	PAD4 FP conf
N=c1c2c(-c3ccccc3)c(-c3ccccc3)n(Cc3ccccc3)c2ncn1C1CCOCC1	x	x	x	x	n	x	x
CN1CCN(CCCNC(=O)C2CCN(c3nnc(-n4cccc4)s3)CC2)CC1	n	n	n	n	n	n	x
COc1cccc2cc(C(=O)NCCc3ccccc3)oc12	16.8	n	n	n	n	n	n
COc1ccc(C(=O)C(=NN)c2ccccc2)cc1	x	x	x	x	n	x	x
Cc1cc(N)ccc1-n1c(C)ccc1C	90	n	n	82	n	n	n
Cc1ccc(NC(=O)CS(=O)CC(=O)Nc2ccccc2-c2ccc(C)o2)cc1 (stereo not drawn)	17.5	n	n	n	n	n	n
COC(=O)[C@@]12CCCCC3=C1N(CCC3)C(=O)[C@H]2CC(=O)NCCCCc1ccccc1	x	x	x	x	n	x	x
CCOC(=O)C(Nc1ccc2ccccc2c1)C(=O)OCC	21.2	n	n	n	n	n	n
CS/C(=N\S(=O)(=O)c1cccs1)NC(=O)CSc1nc2ccccc2s1	18.1	n	n	n	n	n	n
Cc1cc(C(=O)O)ccc1-n1c(C)cc(C=C2C(=O)c3ccccc3C2=O)c1C	n	n	n	n	n	n	x
CCOC(=O)c1ccc(S(=O)(=O)Nc2nc3cc(S(=O)(=O)NC4=NCCCCC4)ccc3s2)cc1	29.0	n	n	n	n	n	26.0
CCC[C@H]1[C@@H](OC(=O)NCc2ccc(C)o2)CC[C@@]23CCCN2C(=O)CCC[C@@H]13	x	x	x	x	n	x	x
Cc1ccc(C2(C)NC(=O)N(CC(=O)NC(=O)NC(C)(C)C)C2=O)cc1 (stereo not drawn)	15.8	n	n	n	n	n	n
COC(=O)C[C@H]1CC[C@@H]2[C@H](COc3ccc(NC(=O)c4cnccn4)cc3C(=O)N2C)O1	x	x	x	x	n	x	x
Fc1ccc(C[n+]2csc3ccccc32)cc1	20.8	n	n	n	n	n	33.8
COc1cccc(C2=CC(c3ccc(OC)c(OC)c3)NC(=S)N2)c1 (stereo not drawn)	30.2	n	n	n	n	n	55.9
COC(=O)c1cccc(NC(=O)CCc2c(C)noc2C)c1	31.4	x	n	x	n	n	n
Cc1ccc(OCCCNC2CCCC2)cc1	16.9	n	n	n	n	n	n
CC(=O)C[C@H](O)CC(=O)[C@H]1OC(=O)CC/C=C\Cc2ccccc21	21.6	x	n	x	n	n	n
N#CCCN(Cc1ccccc1)C(=O)c1cccs1	31.1	n	n	n	n	n	n
COc1ccc(NC(=O)CSc2nnc(-c3cccs3)n2C)cc1OC	n	n	n	n	n	n	x
CCSc1ccc(-c2nn(-c3ccccc3)cc2/C=C(/C#N)C(=O)NCCCOC)cc1	18	n	n	n	n	x	32
COCCNC(=O)C(c1ccncc1)N(C(=O)Cn1nnc2ccccc21)c1ccc(OC)cc1 (stereo not drawn)	16.0	n	n	n	n	n	18.6
Nc1ccc(N2CCN(CCCCN3C(=O)C4CCCN4C3=O)CC2)cc1 (stereo not drawn)	65.5	n	n	n	n	n	n
c1ccc(-c2nnc3n2N=C(c2ccc4ccccc4c2)CS3)cc1	x	x	x	x	n	x	x
CN(C)c1cc(Nc2ccc(O)cc2)c([N+](=O)[O-])c2nonc12	n	n	n	n	n	n	x
COc1cc(/C=C2\C(=O)ON=C2c2ccc(Cl)cc2)ccc1O	n	x	n	n	n	n	x
COc1ccc2c(c1)CCCN2C(=O)C1CCCN(S(=O)(=O)c2cccc3cccnc23)C1 (stereo not drawn)	x	x	x	x	n	x	x
CC(C)(C)OC(=O)N1CCC(c2ccc[nH]2)(c2c[nH]c3ccccc23)CC1	x	x	x	x	n	x	x
COc1ccc(OC)c(S(=O)(=O)N2CCC(C(=O)N3CCN(C4CCCCC4)CC3)CC2)c1	x	x	x	x	n	x	x
